Data reported in ChEMBL document CHEMBL5058577, “EUbOPEN Chemogenomics Library 2 (Multiplex)” (2022).

Tested on: Fibroblast
Assay: Multiplex assay against human fibroblast
Assay type: toxicity, cell-based
Outline: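 Live cells carried four stains from seeding: Hoechst33342, BioTracker Green Microtubule Cytoskeleton Dye, MitoTracker Red and Annexin V Alexa Fluor 680. They were imaged on a CQ1 microscope at 37°C and 5% CO2 after compound addition. Using CellPathfinder machine-learning gating, cells were split into Hoechst high-intensity objects or normal cells, normal cells into healthy, pyknosed or fragmented nuclei, and pyknosed cells into mitotic or apoptotic; tubulin, mitochondrial-mass and membrane-permeability phenotypes are per cents of healthy-nucleus cells.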

[1] = 12 h, 1 µM, compound concentration 1 uM, replicate 1
[2] = 12 h, 1 µM, compound concentration 1 uM, replicate 2
[3] = 12 h, 10 µM, compound concentration 10 uM, replicate 1
[4] = 12 h, 10 µM, compound concentration 10 uM, replicate 2
[5] = 24 h, 1 µM, compound concentration 1 uM, replicate 1
[6] = 24 h, 1 µM, compound concentration 1 uM, replicate 2
[7] = 24 h, 10 µM, compound concentration 10 uM, replicate 1
[8] = 24 h, 10 µM, compound concentration 10 uM, replicate 2
[9] = 48 h, 1 µM, compound concentration 1 uM, replicate 1
[10] = 48 h, 1 µM, compound concentration 1 uM, replicate 2
[11] = 48 h, 10 µM, compound concentration 10 uM, replicate 1
[12] = 48 h, 10 µM, compound concentration 10 uM, replicate 2

COc1cc(C(=O)N2CC[C@@H](O)[C@@H](N)C2)cc2nc(-c3cc4ccccc4n3CC3CC3)n(C)c12.Cl
Population Apoptotic (%) [1]: 21% | Population Fragmented Nuclei (%) [1]: 25% | Population Healthy Nuclei (%) [1]: 62% | Population Hoechst High Intensity Objects (%) [1]: 2% | Population Membrane Permeable-Phenotype (%) [1]: 0% | Population Mitochondria Different-Phenotype (%) [1]: 4% | Population Mitotic Cells (%) [1]: 78% | Population Normal (%) [1]: 97% | Population Pyknosed Nuclei (%) [1]: 12% | Population Tubulin-Different-Phenotype (%) [1]: 55% | Total Cell Count [1]: 160 | Population Apoptotic (%) [2]: 48% | Population Fragmented Nuclei (%) [2]: 24% | Population Healthy Nuclei (%) [2]: 44% | Population Hoechst High Intensity Objects (%) [2]: 3% | Population Membrane Permeable-Phenotype (%) [2]: 10% | Population Mitochondria Different-Phenotype (%) [2]: 14% | Population Mitotic Cells (%) [2]: 51% | Population Normal (%) [2]: 96% | Population Pyknosed Nuclei (%) [2]: 31% | Population Tubulin-Different-Phenotype (%) [2]: 69% | Total Cell Count [2]: 130 | Population Apoptotic (%) [3]: 60% | Population Fragmented Nuclei (%) [3]: 22% | Population Healthy Nuclei (%) [3]: 57% | Population Hoechst High Intensity Objects (%) [3]: 6% | Population Membrane Permeable-Phenotype (%) [3]: 0% | Population Mitochondria Different-Phenotype (%) [3]: 34% | Population Mitotic Cells (%) [3]: 40% | Population Normal (%) [3]: 93% | Population Pyknosed Nuclei (%) [3]: 19% | Population Tubulin-Different-Phenotype (%) [3]: 97% | Total Cell Count [3]: 271 | Population Apoptotic (%) [4]: 48% | Population Fragmented Nuclei (%) [4]: 30% | Population Healthy Nuclei (%) [4]: 44% | Population Hoechst High Intensity Objects (%) [4]: 10% | Population Membrane Permeable-Phenotype (%) [4]: 2% | Population Mitochondria Different-Phenotype (%) [4]: 25% | Population Mitotic Cells (%) [4]: 51% | Population Normal (%) [4]: 89% | Population Pyknosed Nuclei (%) [4]: 25% | Population Tubulin-Different-Phenotype (%) [4]: 92% | Total Cell Count [4]: 179 | Population Apoptotic (%) [5]: 55% | Population Fragmented Nuclei (%) [5]: 24% | Population Healthy Nuclei (%) [5]: 62% | Population Hoechst High Intensity Objects (%) [5]: 3% | Population Membrane Permeable-Phenotype (%) [5]: 0% | Population Mitochondria Different-Phenotype (%) [5]: 5% | Population Mitotic Cells (%) [5]: 45% | Population Normal (%) [5]: 96% | Population Pyknosed Nuclei (%) [5]: 13% | Population Tubulin-Different-Phenotype (%) [5]: 51% | Total Cell Count [5]: 158 | Population Apoptotic (%) [6]: 60% | Population Fragmented Nuclei (%) [6]: 31% | Population Healthy Nuclei (%) [6]: 36% | Population Hoechst High Intensity Objects (%) [6]: 4% | Population Membrane Permeable-Phenotype (%) [6]: 4% | Population Mitochondria Different-Phenotype (%) [6]: 20% | Population Mitotic Cells (%) [6]: 39% | Population Normal (%) [6]: 95% | Population Pyknosed Nuclei (%) [6]: 31% | Population Tubulin-Different-Phenotype (%) [6]: 79% | Total Cell Count [6]: 125 | Population Apoptotic (%) [7]: 73% | Population Fragmented Nuclei (%) [7]: 15% | Population Healthy Nuclei (%) [7]: 68% | Population Hoechst High Intensity Objects (%) [7]: 7% | Population Membrane Permeable-Phenotype (%) [7]: 0% | Population Mitochondria Different-Phenotype (%) [7]: 55% | Population Mitotic Cells (%) [7]: 26% | Population Normal (%) [7]: 92% | Population Pyknosed Nuclei (%) [7]: 16% | Population Tubulin-Different-Phenotype (%) [7]: 94% | Total Cell Count [7]: 274 | Population Apoptotic (%) [8]: 62% | Population Fragmented Nuclei (%) [8]: 27% | Population Healthy Nuclei (%) [8]: 54% | Population Hoechst High Intensity Objects (%) [8]: 5% | Population Membrane Permeable-Phenotype (%) [8]: 3% | Population Mitochondria Different-Phenotype (%) [8]: 41% | Population Mitotic Cells (%) [8]: 37% | Population Normal (%) [8]: 94% | Population Pyknosed Nuclei (%) [8]: 17% | Population Tubulin-Different-Phenotype (%) [8]: 92% | Total Cell Count [8]: 174 | Population Apoptotic (%) [9]: 80% | Population Fragmented Nuclei (%) [9]: 22% | Population Healthy Nuclei (%) [9]: 67% | Population Hoechst High Intensity Objects (%) [9]: 6% | Population Membrane Permeable-Phenotype (%) [9]: 0% | Population Mitochondria Different-Phenotype (%) [9]: 8% | Population Mitotic Cells (%) [9]: 20% | Population Normal (%) [9]: 93% | Population Pyknosed Nuclei (%) [9]: 10% | Population Tubulin-Different-Phenotype (%) [9]: 44% | Total Cell Count [9]: 161 | Population Apoptotic (%) [10]: 64% | Population Fragmented Nuclei (%) [10]: 38% | Population Healthy Nuclei (%) [10]: 41% | Population Hoechst High Intensity Objects (%) [10]: 1% | Population Membrane Permeable-Phenotype (%) [10]: 3% | Population Mitochondria Different-Phenotype (%) [10]: 16% | Population Mitotic Cells (%) [10]: 35% | Population Normal (%) [10]: 98% | Population Pyknosed Nuclei (%) [10]: 20% | Population Tubulin-Different-Phenotype (%) [10]: 80% | Total Cell Count [10]: 153 | Population Apoptotic (%) [11]: 86% | Population Fragmented Nuclei (%) [11]: 20% | Population Healthy Nuclei (%) [11]: 64% | Population Hoechst High Intensity Objects (%) [11]: 8% | Population Membrane Permeable-Phenotype (%) [11]: 0% | Population Mitochondria Different-Phenotype (%) [11]: 62% | Population Mitotic Cells (%) [11]: 13% | Population Normal (%) [11]: 91% | Population Pyknosed Nuclei (%) [11]: 15% | Population Tubulin-Different-Phenotype (%) [11]: 94% | Total Cell Count [11]: 256 | Population Fragmented Nuclei (%) [12]: 32% | Population Healthy Nuclei (%) [12]: 55% | Population Hoechst High Intensity Objects (%) [12]: 4% | Population Mitochondria Different-Phenotype (%) [12]: 36% | Population Normal (%) [12]: 95% | Population Pyknosed Nuclei (%) [12]: 11% | Total Cell Count [12]: 193
